Here are results for 2 compounds from ChEMBL document CHEMBL4387781, “Optimization of oxadiazole derivatives with a spirocyclic cyclohexane structure as novel GPR119 agonists” (Bioorg Med Chem Lett, 2019).

As a reminder, the EC50 is the midpoint of the concentration-response curve.

Test system in the first series: not listed separately
Nature of the series: Stability in rat liver microsomes assessed as parent compound remaining at 5 uM measured after 1 hr. Type of series: ADME, Microsome. As to conditions: read-out: Stability. In short, it runs like this: (§1)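 Compound at 5 μM incubated 1 hour with human or rat liver microsomes (0.2 mg/mL); percent of parent remaining reported.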
Background: Microsomes from liver hold many membrane-bound enzymes, among them those of drug oxidation.
Consider `C[C@@H](O[C@H]1CC[C@]2(CC1)COC(C)(C)C2)c1nc(-c2cc(F)c(CS(C)(=O)=O)c(F)c2)no1`, for which the remaining at 1 h, 5 µM was determined as 83%.

Regarding `CC(O[C@H]1CC[C@]2(CC1)COC(C)(C)C2)c1nc(-c2ccc(CS(C)(=O)=O)c(F)c2)no1` (mixture of isomers), the remaining at 1 h, 5 µM was 86%.

The next series addresses T1, Glucose-dependent insulinotropic receptor (Homo sapiens) (UniProt Q8TDV5).
T1 sequence (whole entry): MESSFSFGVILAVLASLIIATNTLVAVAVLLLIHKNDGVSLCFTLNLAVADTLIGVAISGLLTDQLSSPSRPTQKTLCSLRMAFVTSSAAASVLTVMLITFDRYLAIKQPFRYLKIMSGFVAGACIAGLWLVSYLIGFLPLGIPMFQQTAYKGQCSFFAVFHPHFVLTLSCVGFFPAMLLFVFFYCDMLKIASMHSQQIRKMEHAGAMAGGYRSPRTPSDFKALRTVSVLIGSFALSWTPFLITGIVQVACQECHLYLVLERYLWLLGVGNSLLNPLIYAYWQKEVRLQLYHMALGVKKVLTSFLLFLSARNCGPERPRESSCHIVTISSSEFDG
The series can be described thus: Agonist activity at recombinant human GPR119 expressed in HEK293 cells assessed as increase in intracellular cAMP accumulation measured after 30 mins relative to oleoylethanolamide. Type of series: functional, cell-based.
Conditions: not given
Background: Changes in cAMP serve as a functional read-out for many G protein-coupled receptors.
Take `C[C@@H](O[C@H]1CC[C@]2(CC1)COC(C)(C)C2)c1nc(-c2cc(F)c(CS(C)(=O)=O)c(F)c2)no1`: the %max was 109%.

As to `CC(O[C@H]1CC[C@]2(CC1)COC(C)(C)C2)c1nc(-c2ccc(CS(C)(=O)=O)c(F)c2)no1` (mixture of isomers), the %max came out at 130%.

Test system in a further series: not listed separately
The series can be described thus: Stability in human liver microsomes assessed as parent compound remaining at 5 uM measured after 1 hr. Type of series: ADME, Microsome. The following applies: read-out: Stability. In short, it runs like this: as §1
Regarding `C[C@@H](O[C@H]1CC[C@]2(CC1)COC(C)(C)C2)c1nc(-c2cc(F)c(CS(C)(=O)=O)c(F)c2)no1`, the remaining at 1 h, 5 µM came out at 65%.

For the compound `CC(O[C@H]1CC[C@]2(CC1)COC(C)(C)C2)c1nc(-c2ccc(CS(C)(=O)=O)c(F)c2)no1` (mixture of isomers), the remaining at 1 h, 5 µM worked out at 62%.

In another series the target is T2, Glucose-dependent insulinotropic receptor (Homo sapiens, UniProt Q8TDV5).
T2 sequence (Q8TDV5 whole entry): T1 sequence (whole entry)
The series can be described thus: Agonist activity at recombinant human GPR119 expressed in HEK293 cells assessed as increase in intracellular cAMP accumulation measured after 30 mins. Type of series: functional, cell-based.
Conditions: not given
`C[C@@H](O[C@H]1CC[C@]2(CC1)COC(C)(C)C2)c1nc(-c2cc(F)c(CS(C)(=O)=O)c(F)c2)no1`: the EC50 is 5 nM.

Consider `CC(O[C@H]1CC[C@]2(CC1)COC(C)(C)C2)c1nc(-c2ccc(CS(C)(=O)=O)c(F)c2)no1` (mixture of isomers), for which the EC50 worked out at 44 nM.

Test system in a further series: not listed separately
Nature of the series: Protein binding in rat plasma. Format: ADME, cell-free. As to conditions: read-out: PPB (converted).
Turning to `C[C@@H](O[C@H]1CC[C@]2(CC1)COC(C)(C)C2)c1nc(-c2cc(F)c(CS(C)(=O)=O)c(F)c2)no1`, the fraction unbound is 0.06.

Test system in the next series: not listed separately
The series can be described thus: Protein binding in human plasma. The following applies: read-out: PPB (converted). Type of series: ADME, cell-free.
In the case of `C[C@@H](O[C@H]1CC[C@]2(CC1)COC(C)(C)C2)c1nc(-c2cc(F)c(CS(C)(=O)=O)c(F)c2)no1`, the fraction unbound was 0.035.
